HIV Rev-RRE inh = HIV-1 Rev-RRE binding inhibitors, primary screen, biochemical, FRET, protein-RNA interaction; inhibition, % at 8 µM; P05866; 97,000 compounds, 0.79% hits; Rev peptide-RRE RNA binding;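 active means inhibition above the screen-wide mean plus 3 SD, cut at about 35% in these data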
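Assay system: Labelled RRE RNA duplex and labelled Rev peptide | Times: 5 min preincubation and 15 min binding, 25 °C | Detection: FRET, ex 480 nm, em 540 and 671 nm | Evaluation: % inhibition of FRET ratio versus controls | Benchmarks: DMSO wells as 0% and neomycin B wells as 100% inhibition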
EphB4 ephrin blk = EphB4-ephrin-B2 interaction antagonists, primary screen, biochemical, TNYL-RAW peptide probe, fluorescence polarization; EphB4 LBD / TNYL-RAW-Alexa532 peptide; inhibition, % at 7 µM; 97,000 compounds, 0.15% hits;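 active means inhibition above the screen-wide mean inhibition plus 3 SD, cut at about 15% in these data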
hDAT+cocaine = changed hDAT dopamine uptake under cocaine IC80, either direction, primary screen, cocaine antagonist project, cell-based, LLC-PK1 hDAT, [14C]-dopamine uptake, MLSMR; LLC-PK1 hDAT cells, [14C]-dopamine uptake with cocaine IC80; actives deviate in either direction; B-score at 10 µM; Sodium-dependent dopamine transporter (Homo sapiens), Q01959; 110,000 compounds, 1.3% hits; AID 449768, 2010;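 active means Z score or B-score, a plate-position-corrected score, falls beyond the plate's 99.7% confidence bounds, in either direction; inactive means both scores lie inside the 99.7% bounds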
Target sequence (Q01959 whole entry, looked up): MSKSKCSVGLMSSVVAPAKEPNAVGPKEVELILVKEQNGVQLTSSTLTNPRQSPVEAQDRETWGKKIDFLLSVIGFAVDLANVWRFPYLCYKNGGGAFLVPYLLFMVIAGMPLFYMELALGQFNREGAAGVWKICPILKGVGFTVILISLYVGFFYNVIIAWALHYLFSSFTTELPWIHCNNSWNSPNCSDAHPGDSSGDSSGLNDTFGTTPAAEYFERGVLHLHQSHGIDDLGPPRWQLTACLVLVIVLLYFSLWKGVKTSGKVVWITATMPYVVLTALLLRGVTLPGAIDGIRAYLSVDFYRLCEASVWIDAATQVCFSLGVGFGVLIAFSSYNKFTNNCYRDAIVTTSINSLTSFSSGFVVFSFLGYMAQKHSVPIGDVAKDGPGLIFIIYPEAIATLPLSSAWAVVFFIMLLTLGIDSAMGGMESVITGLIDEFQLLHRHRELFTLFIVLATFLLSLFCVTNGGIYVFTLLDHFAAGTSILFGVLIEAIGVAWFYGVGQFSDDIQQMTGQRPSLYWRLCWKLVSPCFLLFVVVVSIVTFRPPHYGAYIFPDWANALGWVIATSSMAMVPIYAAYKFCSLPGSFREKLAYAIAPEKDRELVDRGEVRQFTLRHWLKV
Cav32 inh = Cav3.2 calcium influx blockers – cell-based, Fluo-4 calcium fluorescence, FDSS, MLSMR library, primary screen; Voltage-dependent T-type calcium channel subunit alpha-1H (Homo sapiens), O95180; Cav3.2-expressing cells; hits give low values; B-score at 10 µM; 100,000 compounds, 4% hits; AID 449739, 2010;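 active means single-dose well whose peak fluorescence ratio is a statistical outlier from its plate by either plate-standardised score or position-corrected B-score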
A number is an active result; ! = repeats disagree. The list is not random: actives were taken first. Their share in the collection is about 5.4%.

For Cn1c(CNc2nc(-c3ccccc3)cs2)nnc1SCC(=O)OC1CCCCC1 the results were hDAT+cocaine inactive and Cav32 inh -6.1.
`O=C(c1c(Cl)nc2sccn12)N1CCN(c2cccc(Cl)c2)CC1` gave HIV Rev-RRE inh inactive, EphB4 ephrin blk inactive, hDAT+cocaine inactive and Cav32 inh inactive.
COC(=O)c1cn(C(=O)c2cccs2)c2ccccc12 was read as HIV Rev-RRE inh inactive, EphB4 ephrin blk inactive, hDAT+cocaine inactive and Cav32 inh inactive.
For CC(=O)NC1=C(C#N)C(c2ccccc2)c2c(ccc3ccccc23)O1 (stereo unspecified) the results were HIV Rev-RRE inh inactive, EphB4 ephrin blk inactive, hDAT+cocaine inactive and Cav32 inh inactive.
Screening COc1cccc(NS(=O)(=O)c2c(C)cc(C)cc2C)c1 returned HIV Rev-RRE inh inactive, EphB4 ephrin blk inactive, hDAT+cocaine inactive and Cav32 inh inactive.
CCCCCCc1cc2cc(-c3nnc(-c4ccccc4O)o3)c(=O)oc2cc1O was read as hDAT+cocaine inactive and Cav32 inh -3.5.
Screening O=C(CCCn1c(=S)[nH]c2cc3c(cc2c1=O)OCO3)N1CCN(c2ccccc2)CC1 returned HIV Rev-RRE inh inactive, EphB4 ephrin blk inactive, hDAT+cocaine inactive and Cav32 inh inactive.
CCNC(=S)NC1CC2CCCC(C1)N2Cc1ccco1 (stereo unspecified) was read as HIV Rev-RRE inh inactive, EphB4 ephrin blk inactive, hDAT+cocaine inactive and Cav32 inh inactive.
For Cc1ccc(N2C(=O)[C@@H]3[C@H](C2=O)[C@H]2C=CC=NN2[C@@H]3C(=O)Nc2ccc(Cl)cc2)cc1 the results were HIV Rev-RRE inh inactive, EphB4 ephrin blk inactive, hDAT+cocaine inactive and Cav32 inh inactive.
Screening O=S(=O)(Nc1ccc(S(=O)(=O)N2CCCCC2)cc1)c1ccc(Br)s1 returned HIV Rev-RRE inh inactive, EphB4 ephrin blk inactive, hDAT+cocaine inactive and Cav32 inh -5.4.
CCC(C)(C)NC(=O)C(c1ccco1)N(C(=O)c1csnn1)c1cccc(F)c1 (stereo unspecified) was read as HIV Rev-RRE inh inactive, EphB4 ephrin blk 17, hDAT+cocaine inactive and Cav32 inh inactive.
Screening CC1Oc2ccccc2C=C1/C=C1/SC(N2CCOCC2)=NC1=O (stereo unspecified) returned HIV Rev-RRE inh 37, EphB4 ephrin blk inactive, hDAT+cocaine inactive and Cav32 inh inactive.
Cc1ccc(Nc2nc(OC(C(F)(F)F)C(F)(F)F)nc(N3CCOCC3)n2)cc1 was read as HIV Rev-RRE inh inactive, EphB4 ephrin blk inactive, hDAT+cocaine inactive and Cav32 inh inactive.
CC1CC(N(C(=O)c2ccc(Cl)cc2)c2ccccc2)c2ccccc2N1C(=O)c1ccco1 (stereo unspecified) was read as HIV Rev-RRE inh inactive, EphB4 ephrin blk inactive, hDAT+cocaine inactive and Cav32 inh -5.7.
COC(=O)C1CSC(C(=O)OC)N1C(=O)Nc1ccc(Cl)cc1 (stereo unspecified) was read as HIV Rev-RRE inh inactive, EphB4 ephrin blk inactive, hDAT+cocaine inactive and Cav32 inh inactive.
Screening O=C1N=C(N2CCOCC2)S/C1=C/c1ccc(-c2ccccc2Cl)o1 returned HIV Rev-RRE inh inactive, EphB4 ephrin blk inactive, hDAT+cocaine inactive and Cav32 inh inactive.
For O=C(CSc1ncn[nH]1)N1N=C2/C(=C/c3ccco3)CCCC2C1c1ccco1 (stereo unspecified) the results were HIV Rev-RRE inh inactive, EphB4 ephrin blk inactive, hDAT+cocaine inactive and Cav32 inh -4.12.
For CCN(Cc1ccccc1)C(=O)CSc1nc(C)cc(C)c1C#N the results were HIV Rev-RRE inh inactive, EphB4 ephrin blk inactive, hDAT+cocaine inactive and Cav32 inh -4.15.
For Cc1ccc(C(C)C)c(OCC(=O)N2CCOCC2)c1 the results were hDAT+cocaine inactive and Cav32 inh inactive.
Screening O=C(Nc1ccc(Cl)cc1)[C@@H]1[C@@H]2C(=O)N(c3ccc(Cl)cc3)C(=O)[C@@H]2[C@H]2C=CC=NN21 returned HIV Rev-RRE inh inactive, EphB4 ephrin blk inactive, hDAT+cocaine inactive and Cav32 inh -5.8.
Cn1c(=O)n(CCN2CCOCC2)c(=O)c2c1nc1n2CCN1c1ccccc1 was read as HIV Rev-RRE inh inactive and EphB4 ephrin blk inactive.
CCOC(=O)CCc1c(C)c2ccc(OCC(=O)N(CC)CC)c(C)c2oc1=O was read as HIV Rev-RRE inh inactive, EphB4 ephrin blk inactive, hDAT+cocaine 2.7 and Cav32 inh inactive.
For O=C1C2=C(Nc3ccccc3SC2c2ccco2)c2ccccc21 (stereo unspecified) the results were HIV Rev-RRE inh inactive, EphB4 ephrin blk inactive, hDAT+cocaine inactive and Cav32 inh -5.1.
For C=CCOc1c(Br)cc(CNc2ccc(NC(=O)C(C)C)c(OC)c2)cc1OC the results were HIV Rev-RRE inh inactive, EphB4 ephrin blk inactive, hDAT+cocaine inactive and Cav32 inh -3.82.
For Cc1ccc(CC(=O)NCc2ccc3c(c2)OCO3)cc1 the results were HIV Rev-RRE inh inactive, EphB4 ephrin blk inactive, hDAT+cocaine inactive and Cav32 inh inactive.
For COCOc1ccc(/C=C/C(=O)c2c(O)cc(OCOC)cc2OCOC)cc1 the results were hDAT+cocaine inactive and Cav32 inh inactive.
COc1c2c(nc3occc13)C(CCC(C)(C)O)(OC)C(O)CC2 (stereo unspecified) was read as HIV Rev-RRE inh inactive, EphB4 ephrin blk inactive, hDAT+cocaine inactive and Cav32 inh inactive.
For CC(C)CC(NC(=O)C(Cc1ccc(OCc2ccccc2)cc1)NC(=O)OC(C)(C)C)C(N)=O (stereo unspecified) the results were HIV Rev-RRE inh inactive, EphB4 ephrin blk inactive, hDAT+cocaine inactive and Cav32 inh -4.79.
`O=C1c2cccc3c([N+](=O)[O-])ccc(c23)C(=O)N1c1ccc(Cl)cn1` gave HIV Rev-RRE inh 69.0 and EphB4 ephrin blk inactive.
COc1cc2c3nnc(-c4ccc(F)cc4)c-3cn(Cc3cccc(C)c3)c2cc1OC was read as HIV Rev-RRE inh inactive, EphB4 ephrin blk inactive, hDAT+cocaine inactive and Cav32 inh -3.61.
Screening CCCOc1ccc(NC(=O)CC2C(=O)N(C)C(=S)N2Cc2cccs2)cc1 (stereo unspecified) returned HIV Rev-RRE inh inactive, EphB4 ephrin blk inactive, hDAT+cocaine inactive and Cav32 inh -3.9.
`CC(=O)c1cccc(NC(=O)C2CCCN(S(=O)(=O)c3ccc(F)cc3)C2)c1` (stereo unspecified) gave HIV Rev-RRE inh inactive, EphB4 ephrin blk inactive, hDAT+cocaine inactive and Cav32 inh inactive.
For COc1cc2c3nnc(-c4ccc(F)cc4)c-3cn(Cc3ccc(C)cc3)c2cc1OC the results were HIV Rev-RRE inh inactive, EphB4 ephrin blk inactive, hDAT+cocaine inactive and Cav32 inh -5.8.
Cc1cc(Cl)c(S(=O)(=O)N2CCCCCC2)cc1OCC(=O)NC1CCCCC1 was read as HIV Rev-RRE inh inactive, EphB4 ephrin blk inactive, hDAT+cocaine inactive and Cav32 inh -4.2.
CSc1nc2ccc(NC(=O)C3CC(=O)N(Cc4ccccc4)C3)cc2s1 (stereo unspecified) was read as HIV Rev-RRE inh inactive, EphB4 ephrin blk inactive, hDAT+cocaine inactive and Cav32 inh inactive.
For Cn1c(SCC(=O)Nc2ccc3nc(SCC(=O)N4CCCC4)sc3c2)nnc1-c1ccc(N)cc1 the results were HIV Rev-RRE inh inactive and EphB4 ephrin blk inactive.
